According to paper PMC2861555 (International journal of radiation biology, 2009):
Like-named read-outs stand apart in the source and are kept apart here. Marks after values point to notes of the source that are not given here.

Columns and labels:
rats = details: ref Bergeron et al., cited from earlier work
[1] = assay type: in vivo, rat; details: for Bile/Urine (%): bile share of U excretion / Bile/Urine (%): urine share of U excretion / % Administered Dose Excreted: 24 h; for Reduction (%) of renal uranium vs control / reduction of bone actinide content vs control: 24 h post-metal; for % Administered Dose Excreted: bile + urine; for Renal Conc.: kidneys removed 24 h post-metal; for Kidney U Conc. / Liver U Conc. / Lung U Conc. / Spleen U Conc. / Bone (femur) U Conc.: tissue 24 h post-metal; for Bone (femur) U Conc.: bone + bone marrow; for reduction of bone actinide content vs control: femur
[2] = Multiple dose chelator administration in non-bile duct-cannulated; assay type: in vivo, rat; details: for % Administered Dose Excreted / Total U Excretion: urine + feces
Outline: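 Intact rats got uranyl acetate 1 mg U kg−1 s.c. (left flank), then test compound or DTPA 300 µmol kg−1 s.c. (right flank) immediately and at 24-h intervals (4 doses). Rats were caged singly with chow and water ad libitum. Urine and feces were collected every 24 h. Kidneys and other tissues were taken 24 h after the last dose. Uranium was measured by ICP-MS in triplicate; data are mean ± SEM.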

[3] = 24 h after last of 4 daily s.c. doses of 300 µmol kg^−1
[4] = Day 1, 300 µmol kg^−1 s.c. daily x 4
[5] = Day 2, 300 µmol kg^−1 s.c. daily x 4
[6] = Day 3, 300 µmol kg^−1 s.c. daily x 4
[7] = Day 4, 300 µmol kg^−1 s.c. daily x 4
[8] = single dose 300 µmol kg^−1 s.c.

| SMILES | Bile/Urine (%): bile share of U excretion ([1]; single dose 150 µmol kg^−1 SC) [%] | Bile/Urine (%): urine share of U excretion ([1]; single dose 150 µmol kg^−1 SC) [%] | Reduction (%) of renal uranium vs control ([1]; single dose 150 µmol kg^−1 SC) [%] | % Administered Dose Excreted ([1]; single dose 150 µmol kg^−1 SC) [%] | Renal Conc. ([1]; single dose 150 µmol kg^−1 SC) | Kidney U Conc. ([1]; single dose 150 µmol kg^−1 SC) | Liver U Conc. ([1]; single dose 150 µmol kg^−1 SC) | Lung U Conc. ([1]; single dose 150 µmol kg^−1 SC) | Spleen U Conc. ([1]; single dose 150 µmol kg^−1 SC) | Bone (femur) U Conc. ([1]; single dose 150 µmol kg^−1 SC) [µg/g] | Bile/Urine (%): bile share of U excretion ([1]; single dose 300 µmol kg^−1 PO) [%] | Bile/Urine (%): urine share of U excretion ([1]; single dose 300 µmol kg^−1 PO) [%] | Reduction (%) of renal uranium vs control ([1]; single dose 300 µmol kg^−1 PO) [%] | % Administered Dose Excreted ([1]; single dose 300 µmol kg^−1 PO) [%] | Renal Conc. ([1]; single dose 300 µmol kg^−1 PO) | Kidney U Conc. ([1]; single dose 300 µmol kg^−1 PO) | Liver U Conc. ([1]; single dose 300 µmol kg^−1 PO) | Lung U Conc. ([1]; single dose 300 µmol kg^−1 PO) | Spleen U Conc. ([1]; single dose 300 µmol kg^−1 PO) | Bone (femur) U Conc. ([1]; single dose 300 µmol kg^−1 PO) | also measured |
| --- | --- | --- | --- | --- | --- | --- | --- | --- | --- | --- | --- | --- | --- | --- | --- | --- | --- | --- | --- | --- | --- |
| C[C@]1(C(=O)O)CSC(c2ncccc2O)=N1 [DFT, (S)-4,5-dihydro-2-(3-hydroxy-2-pyridinyl)-4-methyl-4-thiazolecarboxylic acid, reference compound] | – | – | – | – | – | – | – | – | – | – | – | – | – | – | – | – | – | – | – | – | nephrotoxicity (rats; rats, 1993): severe nephrotoxicity |
| O=C(O)CN(CCN(CC(=O)O)CC(=O)O)CCN(CC(=O)O)CC(=O)O [DTPA, Diethylenetriaminepentaacetic acid, reference compound] | 2 | 98 | 44 | 27.6 | 47 ± 9 ^b µg g^−1 | 47 ± 9 ^b µg g^−1 | 0.1 ± 0.0 ^b µg g^−1 | 0.07 ± 0.01 ^b µg g^−1 | 0.15 ± 0.05 ^b µg g^−1 | 3.1 ± 1.1 | 0 | 100 | 36 | 21.2 | 54 ± 11 ^b µg g^−1 | 54 ± 11 ^b µg g^−1 | 0.2 ± 0.0 µg/g | 0.10 ± 0.02 ^b µg g^−1 | 0.13 ± 0.03 ^b µg g^−1 | 4.3 ± 1.3 µg/g | renal share of actinide excretion ([1]; route of actinide excretion, dose and route of chelator not stated at this place): 100%; Reduction (%) of renal uranium vs control [2, 3]: 39%; Renal Conc. [2, 3]: 19 ± 2 ^c µg g^−1; Fecal U Excretion [2, 4]: 30 ± 19 µg/kg; Urine U Excretion ([2]; Day 1, 300 µmol kg^−1 s.c. daily x 4, first dose immediately post-U): 380 ± 55 µg/kg; % Administered Dose Excreted [2, 4]: 41.0%; Total U Excretion [2, 4]: 410 ± 56 µg/kg; Fecal U Excretion [2, 5]: 13 ± 9 µg/kg; Urine U Excretion [2, 5]: 43 ± 11 µg/kg; % Administered Dose Excreted [2, 5]: 5.6%; Total U Excretion [2, 5]: 56 ± 16 ^c µg kg^−1; Fecal U Excretion [2, 6]: 13 ± 5 µg/kg; Urine U Excretion [2, 6]: 29 ± 6 µg/kg; % Administered Dose Excreted [2, 6]: 4.2%; Total U Excretion [2, 6]: 42 ± 5 µg/kg; Fecal U Excretion [2, 7]: 9 ± 5 µg/kg; Urine U Excretion [2, 7]: 14 ± 3 µg/kg; % Administered Dose Excreted [2, 7]: 2.3%; Total U Excretion [2, 7]: 23 ± 3 µg/kg; administered dose of uranium excreted at the end of four days (urine + feces) ([2]; cumulative over 4 days, 300 µmol kg^−1 s.c. daily x 4): 53% |
| COc1ccc(C2=N[C@@](C)(C(=O)O)CS2)c(O)c1 [compound 7, (S)-4'-(CH3O)-DADFT] | 62 | 38 | 77 | 24.8 | 19 ± 4 ^b µg g^−1 | 19 ± 4 ^b µg g^−1 | 11.3 ± 3.2 µg/g | 0.28 ± 0.04 ^c µg g^−1 | 0.39 ± 0.08 ^c µg g^−1 | 2.9 ± 0.9 | 89 | 11 | 94 | 26.5 | 5 ± 3 ^b µg g^−1 | 5 ± 3 ^b µg g^−1 | 5.1 ± 1.7 ^c µg g^−1 | 0.30 ± 0.10 ^c µg g^−1 | 0.49 ± 0.44 µg/g | 1.7 ± 0.9 ^b µg g^−1 | Liver U Conc. ([1]; single dose 150 µmol kg^−1 SC, listed as C00017): 11.3 ± 3.2 ^c µg g^−1; Bile/Urine (%): bile share of U excretion ([1]; single dose 300 µmol kg^−1 SC): 92%; Bile/Urine (%): urine share of U excretion ([1]; single dose 300 µmol kg^−1 SC): 8%; Reduction (%) of renal uranium vs control ([1]; single dose 300 µmol kg^−1 SC): 90%; % Administered Dose Excreted ([1]; single dose 300 µmol kg^−1 SC): 33.9%; Renal Conc. ([1]; single dose 300 µmol kg^−1 SC): 8 ± 2 ^b µg g^−1; Kidney U Conc. ([1]; single dose 300 µmol kg^−1 SC): 8 ± 2 ^b µg g^−1; Liver U Conc. ([1]; single dose 300 µmol kg^−1 SC): 8.1 ± 2.4 ^c µg g^−1; Lung U Conc. ([1]; single dose 300 µmol kg^−1 SC): 0.61 ± 0.13 ^c µg g^−1; Spleen U Conc. ([1]; single dose 300 µmol kg^−1 SC): 0.67 ± 0.18 ^c µg g^−1; Bone (femur) U Conc. ([1]; single dose 300 µmol kg^−1 SC): 1.8 ± 0.6 ^b µg g^−1; reduction of bone actinide content vs control ([1]; single dose 300 µmol kg^−1 p.o.): ≥ 50%; reduction of bone actinide content vs control [1, 8]: ≥ 50% |
| COCCOCCOCCOc1cccc(C2=N[C@@](C)(C(=O)O)CS2)c1O [compound 10, (S)-4,5-dihydro-2-[2-hydroxy-3-(3,6,9-trioxadecyloxy)phenyl]-4-methyl-4-thiazolecarboxylic acid] | 55 | 45 | 61 | 31.6 | 33 ± 8 ^b µg g^−1 | 33 ± 8 ^b µg g^−1 | 1.2 ± 0.6 ^c µg g^−1 | 0.09 ± 0.02 ^b µg g^−1 | 0.21 ± 0.01 ^c µg g^−1 | 3.4 ± 0.1 | – | – | 62 | 25.7 | 32 ± 20 ^b µg g^−1 | 32 ± 20 ^b µg g^−1 | 0.7 ± 0.4 ^c µg g^−1 | 0.13 ± 0.04 µg/g | 0.16 ± 0.05 µg/g | 3.1 ± 1.1 µg/g | nephrotoxicity (rats; 2008): did not present with any nephrotoxicity; Bile/Urine (%): bile share of U excretion ([1]; single dose 300 µmol kg^−1 SC): 79%; Bile/Urine (%): urine share of U excretion ([1]; single dose 300 µmol kg^−1 SC): 21%; Reduction (%) of renal uranium vs control ([1]; single dose 300 µmol kg^−1 SC): 85%; % Administered Dose Excreted ([1]; single dose 300 µmol kg^−1 SC): 31.4%; Renal Conc. ([1]; single dose 300 µmol kg^−1 SC): 13 ± 6 ^b µg g^−1; Kidney U Conc. ([1]; single dose 300 µmol kg^−1 SC): 13 ± 6 ^b µg g^−1; Liver U Conc. ([1]; single dose 300 µmol kg^−1 SC): 0.8 ± 0.2 ^c µg g^−1; Lung U Conc. ([1]; single dose 300 µmol kg^−1 SC): 0.08 ± 0.02 ^b µg g^−1; Spleen U Conc. ([1]; single dose 300 µmol kg^−1 SC): 0.18 ± 0.03 µg/g; Bone (femur) U Conc. ([1]; single dose 300 µmol kg^−1 SC): 2.3 ± 0.6 ^b µg g^−1; reduction of bone actinide content vs control [1, 8]: 36% |
| COc1ccc(C2=N[C@@H](C(=O)O)CS2)c(O)c1 [compound 3, (S)-2-(2-hydroxy-4-methoxyphenyl)-4,5-dihydro-4-thiazolecarboxylic acid] | 37 | 63 | 40 | 23.8 | 51 ± 22 ^b µg g^−1 | 51 ± 22 ^b µg g^−1 | 9.0 ± 4.0 ^c µg g^−1 | 0.32 ± 0.09 ^c µg g^−1 | 0.48 ± 0.09 ^c µg g^−1 | 4.1 ± 1.6 | 85 | 15 | 73 | 26.0 | 23 ± 11 ^b µg g^−1 | 23 ± 11 ^b µg g^−1 | 2.5 ± 0.8 ^c µg g^−1 | 0.28 ± 0.10 ^c µg g^−1 | 0.29 ± 0.07 ^c µg g^−1 | 3.1 ± 1.3 µg/g | Bile/Urine (%): bile share of U excretion ([1]; single dose 300 µmol kg^−1 SC): 77%; Bile/Urine (%): urine share of U excretion ([1]; single dose 300 µmol kg^−1 SC): 23%; Reduction (%) of renal uranium vs control ([1]; single dose 300 µmol kg^−1 SC): 60%; % Administered Dose Excreted ([1]; single dose 300 µmol kg^−1 SC): 32.7%; Renal Conc. ([1]; single dose 300 µmol kg^−1 SC): 34 ± 5 ^b µg g^−1; Kidney U Conc. ([1]; single dose 300 µmol kg^−1 SC): 34 ± 5 ^b µg g^−1; Liver U Conc. ([1]; single dose 300 µmol kg^−1 SC): 6.6 ± 1.2 ^c µg g^−1; Lung U Conc. ([1]; single dose 300 µmol kg^−1 SC): 0.32 ± 0.02 ^c µg g^−1; Spleen U Conc. ([1]; single dose 300 µmol kg^−1 SC): 0.39 ± 0.07 ^c µg g^−1; Bone (femur) U Conc. ([1]; single dose 300 µmol kg^−1 SC): 3.0 ± 1.5 µg/g |
